Test results reported in ChEMBL document CHEMBL3112391, “Ethoxysanguinarine Induces Inhibitory Effects and Downregulates CIP2A in Lung Cancer Cells” (ACS Med Chem Lett, 2014).
The source made the active and inactive calls. The calls are words filed in the database; no cut-off is given here.

Assays:
A549 [1] = experiment: Cytotoxicity against human A549 cells assessed as growth inhibition after 48 hrs by MTT assay; type: functional, cell-based; conditions: A549, 48 h
In short: (§1)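 Lung cancer cell lines (adenocarcinoma, squamous and large cell lines) exposed to 0.5−10 μM for 48 h; viability read by MTT; IC50 taken from the dose–response.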

NCI-H1975 [2] = experiment: Cytotoxicity against human NCI-H1975 cells assessed as growth inhibition after 48 hrs by MTT assay; type: functional, cell-based; conditions: NCI-H1975, 48 h; in short: as §1
NCI-H1975 [3] = experiment: Downregulation of CIP2A protein expression in human NCI-H1975 cells after 24 hrs by Western blot analysis; type: functional, cell-based
In short: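 H1975 cells were incubated with ESG at a series of concentrations, including 1 and 2 μM, for 24 h. Cell lysates were Western blotted with anti-CIP2A antibody.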

A549 [4] = experiment: Downregulation of CIP2A mRNA expression in human A549 cells after 24 hrs by RT-PCR analysis; type: functional, cell-based
In short: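 Cells exposed to ESG for 24 h. CIP2A transcript level was measured by real-time quantitative RT-PCR.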

A549 [5] = experiment: Downregulation of CIP2A protein expression in human A549 cells after 24 hrs by Western blot analysis; type: functional, cell-based
In short: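 A549 cells were incubated with ESG at a series of concentrations, including 3.5 and 10 μM, for 24 h. Cell lysates were immunoblotted for CIP2A.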

[6] = target: Protein CIP2A (Homo sapiens) (UniProt Q8TCG1); experiment: Inhibition of CIP2A in human NCI-H1975 cells assessed as downregulation of c-Myc protein expression at 1 to 2.5 uM after 24 hrs by Western blot analysis; type: cell-based
In short: (§2)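 H1975 or A549 cells incubated 24 h across a concentration series; whole-cell lysates immunoblotted for CIP2A, c-Myc, pAKT and total AKT.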

NCI-H460 = experiment: Cytotoxicity against human NCI-H460 cells assessed as growth inhibition after 48 hrs by MTT assay; type: functional, cell-based; conditions: NCI-H460, 48 h; in short: as §1
[7] = Cytotoxicity against human 95-D cells assessed as growth inhibition after 48 hrs by MTT assay; type: functional, cell-based; in short: as §1
[8] = target: Protein CIP2A (Homo sapiens) (UniProt Q8TCG1); experiment: Inhibition of CIP2A in human A549 cells assessed as potentiation of cisplatin-induced cell growth inhibition at 3.5 uM after 24 hrs by MTT assay; type: cell-based
In short: (§3)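 Cells treated 24 h with test agent, cisplatin or both (H1975: 1 μM with 10 μM cisplatin; A549: 3.5 μM with 20 μM cisplatin); viability by MTT.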

[9] = target: Protein CIP2A (Homo sapiens) (UniProt Q8TCG1); experiment: Inhibition of CIP2A in human A549 cells assessed as downregulation of p-AKT protein expression at 1 to 10 uM after 24 hrs by Western blot analysis; type: cell-based; in short: as §2
[10] = target: Protein CIP2A (Homo sapiens) (UniProt Q8TCG1); experiment: Induction of CIP2A proteolysis in human A549 cells at 5 uM after 4 hrs in presence of protein synthesis inhibitor cycloheximide; type: cell-based
In short: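 A549 cells given 100 μg/mL cycloheximide with or without 5 μM test agent over a time course; whole-cell lysates probed for CIP2A.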

[11] = Cytotoxicity against human GLC82 cells assessed as growth inhibition after 48 hrs by MTT assay; type: functional, cell-based; conditions: GLC82, 48 h; in short: as §1
A549 [12] = experiment: Downregulation of CIP2A mRNA expression in human A549 cells at 1 to 10 uM after 24 hrs by RT-PCR analysis; type: functional, cell-based
In short: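 CIP2A transcript measured by real-time quantitative RT-PCR after 24 h treatment.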

A549 [13] = experiment: Induction of apoptosis in human A549 cells assessed as decrease in pro-caspase-8 protein expression at 1 to 10 uM after 24 hrs by Western blot analysis; type: functional, cell-based
In short: (§4)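 H1975 or A549 cells treated 24 h at various concentrations; lysates immunoblotted for apoptosis markers (PARP, caspases).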

[14] = target: Protein CIP2A (Homo sapiens) (UniProt Q8TCG1); experiment: Inhibition of CIP2A in human A549 cells assessed as induction of PP2A activity at 5 uM after 4 to 8 hrs by Western blot analysis; type: cell-based
In short: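 A549 cells exposed to 5 μM over a time course, lysed, and PP2A activity measured in the lysates.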

A549 [15] = experiment: Cytotoxicity against human A549 cells assessed as growth inhibition at 5 uM after 24 hrs by MTT assay in presence of PP2A inhibitor okadaic acid; type: functional, cell-based
In short: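 A549 cells pretreated 2 h with okadaic acid (25 nM), then 5 μM test agent for 24 h; viability by MTT.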

[16] = Cytotoxicity against human L78 cells assessed as growth inhibition after 48 hrs by MTT assay; type: functional, cell-based; conditions: L78, 48 h; in short: as §1
A549 [17] = experiment: Induction of apoptosis in human A549 cells assessed as decrease in pro-caspase-9 protein expression at 1 to 10 uM after 24 hrs by Western blot analysis; type: functional, cell-based; in short: as §4
A549 [18] = experiment: Downregulation of CIP2A protein expression in human A549 cells at 5 uM by Western blot analysis; type: functional, cell-based; conditions: TDE = time-dependent effect
In short: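 A549 cells treated with 5 μM over a time course; lysates immunoblotted for CIP2A.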

NCI-H1975 [19] = experiment: Downregulation of CIP2A protein expression in human NCI-H1975 cells at 1 to 2 uM after 24 hrs by Western blot analysis; type: functional, cell-based; in short: as §2
A549 [20] = experiment: Induction of apoptosis in human A549 cells assessed as PARP cleavage at 1 to 10 uM after 24 hrs by Western blot analysis; type: functional, cell-based; in short: as §4
[21] = target: Protein CIP2A (Homo sapiens) (UniProt Q8TCG1); experiment: Inhibition of CIP2A in human NCI-H1975 cells assessed as downregulation of p-AKT protein expression at 1 to 2.5 uM after 24 hrs by Western blot analysis; type: cell-based; in short: as §2
A549 [22] = experiment: Induction of apoptosis in human A549 cells assessed as PARP cleavage at 5 uM after 24 hrs by Western blot analysis in presence of pan-caspase inhibitor z-VAD.fmk; type: functional, cell-based
In short: (§5)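 Cells pretreated 1 h with z-VAD-fmk (20 μM), then exposed for 24 h (H1975 at 1.5 μM, A549 at 5 μM); lysates immunoblotted for PARP and its cleavage fragment.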

NCI-H1975 [23] = experiment: Induction of apoptosis in human NCI-H1975 cells assessed as PARP cleavage at 1 to 2.5 uM after 24 hrs by Western blot analysis; type: functional, cell-based; in short: as §4
[24] = target: Protein CIP2A (Homo sapiens) (UniProt Q8TCG1); experiment: Induction of FLAG-tagged CIP2A (unknown origin) proteolysis transfected in human A549 cells after 4 to 12 hrs; type: cell-based
In short: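 A549 cells transfected 24 h with Flag-CIP2A, then treated over a time course; whole-cell lysates probed with anti-Flag.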

A549 [25] = experiment: Induction of apoptosis in human A549 cells at 2.5 to 10 uM after 24 hrs by annexin V/propidium iodide staining-based flow cytometric analysis; type: functional, cell-based
In short: (§6)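 H1975 or A549 cells treated 24 h at various concentrations; apoptosis scored by annexin V/propidium iodide staining and flow cytometry.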

A549 [26] = experiment: Downregulation of CIP2A protein expression in human A549 cells at 3.5 to 10 uM after 24 hrs by Western blot analysis; type: functional, cell-based; in short: as §2
[27] = target: Protein CIP2A (Homo sapiens) (UniProt Q8TCG1); experiment: Inhibition of CIP2A in human NCI-H1975 cells assessed as potentiation of cisplatin-induced cell growth inhibition at 1 uM after 24 hrs by MTT assay; type: cell-based; in short: as §3
[28] = target: Protein CIP2A (Homo sapiens) (UniProt Q8TCG1); experiment: Inhibition of CIP2A in human NCI-H1975 cells assessed as potentiation of cisplatin-induced PARP cleavage at 1 uM after 24 hrs by Western blot analysis; type: cell-based
In short: (§7)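 Cells cultured 24 h with test agent and/or cisplatin; lysates immunoblotted for PARP cleavage.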

[29] = Cytotoxicity against human SPC-A1 cells assessed as growth inhibition after 48 hrs by MTT assay; type: functional, cell-based; conditions: SPCA1, 48 h; in short: as §1
[30] = target: Protein CIP2A (Homo sapiens) (UniProt Q8TCG1); experiment: Inhibition of CIP2A in human A549 cells assessed as potentiation of cisplatin-induced PARP cleavage at 3.5 uM after 24 hrs by Western blot analysis; type: cell-based; in short: as §7
[31] = target: Protein CIP2A (Homo sapiens) (UniProt Q8TCG1); experiment: Inhibition of CIP2A in human A549 cells assessed as downregulation of c-Myc protein expression at 1 to 10 uM after 24 hrs by Western blot analysis; type: cell-based; in short: as §2
NCI-H1975 [32] = experiment: Cytotoxicity against human NCI-H1975 cells assessed as growth inhibition at 1.5 uM after 24 hrs by MTT assay in presence of pan-caspase inhibitor z-VAD.fmk; type: functional, cell-based
In short: (§8)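 Cells pretreated 1 h with z-VAD-fmk (20 μM), then exposed for 24 h (H1975 at 1.5 μM, A549 at 5 μM); viability by MTT.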

NCI-H1975 [33] = experiment: Induction of apoptosis in human NCI-H1975 cells assessed as decrease in pro-caspase-9 protein expression at 1 to 2.5 uM after 24 hrs by Western blot analysis; type: functional, cell-based; in short: as §4
A549 [34] = experiment: Cytotoxicity against human A549 cells assessed as growth inhibition at 5 uM after 24 hrs by MTT assay in presence of pan-caspase inhibitor z-VAD.fmk; type: functional, cell-based; in short: as §8
NCI-H1975 [35] = experiment: Induction of apoptosis in human NCI-H1975 cells assessed as PARP cleavage at 1.5 uM after 24 hrs by Western blot analysis in presence of pan-caspase inhibitor z-VAD.fmk; type: functional, cell-based; in short: as §5
NCI-H1975 [36] = experiment: Induction of apoptosis in human NCI-H1975 cells assessed as decrease in pro-caspase-8 protein expression at 1 to 2.5 uM after 24 hrs by Western blot analysis; type: functional, cell-based; in short: as §4
NCI-H1975 [37] = experiment: Induction of apoptosis in human NCI-H1975 cells at 0.5 to 2.5 uM after 24 hrs by annexin V/propidium iodide staining-based flow cytometric analysis; type: functional, cell-based; in short: as §6

SMILES: C=C1C(=O)[C@]23[C@H](O)[C@H]1CC[C@H]2[C@@]12CO[C@@]3(O)C[C@@H]1C(C)(C)CC[C@@H]2OC(C)=O [RABDOCOETSIN B]
- IC50 (A549 [1]): 14200 nM
- IC50 (NCI-H1975 [2]): 10300 nM
- Activity (NCI-H1975 [3]): Active
- Activity (A549 [4]): Active
- Activity (A549 [5]): Active

SMILES: CCOC1c2c(ccc3c2OCO3)-c2ccc3cc4c(cc3c2N1C)OCO4 (stereo not given)
- inhibition [6]: Active
- IC50 (NCI-H460): 1560 nM
- IC50 (A549 [1]): 2740 nM
- IC50 [7]: 2000 nM
- inhibition [8]: Active
- inhibition [9]: Active
- Activity [10]: Active
- IC50 [11]: 1300 nM
- Activity (A549 [12]): Active
- Activity (A549 [13]): Active
- inhibition [14]: Active
- growth inhibition (GI) (A549 [15]): inactive
- IC50 [16]: 1000 nM
- IC50 (NCI-H1975 [2]): 1290 nM
- Activity (A549 [17]): Active
- Activity (A549 [18]): tde
- Activity (NCI-H1975 [19]): Active
- Activity (A549 [20]): Active
- inhibition [21]: Active
- Activity (A549 [22]): inactive
- Activity (NCI-H1975 [23]): Active
- Activity [24]: Active
- Activity (A549 [25]): Active
- Activity (A549 [26]): Active
- inhibition [27]: Active
- inhibition [28]: Active
- IC50 [29]: 1100 nM
- inhibition [30]: Active
- inhibition [31]: Active
- growth inhibition (GI) (NCI-H1975 [32]): inactive
- Activity (NCI-H1975 [33]): Active
- growth inhibition (GI) (A549 [34]): inactive
- Activity (NCI-H1975 [35]): inactive
- Activity (NCI-H1975 [36]): Active
- Activity (NCI-H1975 [37]): Active
